Hits are enriched below; roughly 1.6% of the tested compounds scored in any of these assays.
RBBP9 inh – human RBBP9 inhibitors, primary screen, biochemical, fluorescence polarization, FP-Rh probe, HTS; Serine hydrolase RBBP9 (Homo sapiens), O75884; recombinant RBBP9; inhibition, % at 7.94 µM; hit rate 0.2% among 220,000; AID 1515, 2009;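 active = inhibition above the campaign mean of all tested compounds plus 3 SD, cut at about 14% in these data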;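 also: plate controls were DMSO wells with RBBP9 for no effect and wells lacking RBBP9 protein for full effect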
Target sequence (O75884 whole entry, looked up): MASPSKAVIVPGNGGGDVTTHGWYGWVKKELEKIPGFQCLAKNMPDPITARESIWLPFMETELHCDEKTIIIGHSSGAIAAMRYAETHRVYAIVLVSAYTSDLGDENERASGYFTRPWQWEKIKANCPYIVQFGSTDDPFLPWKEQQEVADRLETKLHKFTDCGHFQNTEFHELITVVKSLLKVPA
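system = RBBP9 protein | input = RBBP9 at 2.5 µM in dispensed solution, before mixing | measured by = fluorescence polarization (mP), excitation 525 nm, emission 598 nm | incubation = enzyme-compound preincubation 30 min, then probe labeling 45 min, 25 °C | buffer or medium = Tris-NaCl-Pluronic buffer, pH 8.0 | compound = single dose 7.94 µM | also added = FP-Rh probe, 375 nM dispensing solution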
Yeast lifespan up – compounds extending yeast replicative lifespan, primary screen, S. cerevisiae, OD615; S. cerevisiae growth with nicotinamide; deaD strain in restrictive glucose medium; inhibition of the nicotinamide effect, % at 10 µM; hit rate 0.68% among 130,000;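 active = inhibition above a set limit, placed 3 SD over the median of all compounds, cut at about 26% in these data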;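 also: 0% = nicotinamide-treated wells and 100% = cells grown without nicotinamide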
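Test system – modified budding yeast, DeaD strain · Compound – single dose 10 µM compound, 0.25% DMSO · Times – culture preincubation 4 h, compound exposure 48 h, both 30 °C · Detection – optical density (absorbance) at 615 nm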
NCF1 inh – p47phox/p22phox peptide binding inhibitors, primary screen, biochemical, uHTS, NADPH oxidase regulatory subunit; Neutrophil cytosol factor 1 (Homo sapiens), P14598; fluorescence polarization, 2 h; hit rate 0.53% among 220,000; inhibition, % at 24.7 µM;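 active = inhibition above about 30%, limit read from the data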;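 also: 0% = p47phox with labelled peptide and 100% = labelled peptide alone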
Target sequence (P14598 whole entry, looked up): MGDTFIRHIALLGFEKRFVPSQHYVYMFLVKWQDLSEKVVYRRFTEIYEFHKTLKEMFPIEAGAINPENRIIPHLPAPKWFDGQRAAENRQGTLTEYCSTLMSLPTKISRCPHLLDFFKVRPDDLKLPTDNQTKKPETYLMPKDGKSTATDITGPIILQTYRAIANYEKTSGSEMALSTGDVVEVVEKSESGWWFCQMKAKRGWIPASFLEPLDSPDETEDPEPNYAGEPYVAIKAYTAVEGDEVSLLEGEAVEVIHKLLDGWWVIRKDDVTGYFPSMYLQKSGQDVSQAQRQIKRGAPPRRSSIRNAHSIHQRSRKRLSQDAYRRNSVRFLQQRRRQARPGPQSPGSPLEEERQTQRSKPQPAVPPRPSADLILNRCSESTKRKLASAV
Yeast growth inh – growth inhibitors of yeast BB579 in restrictive medium, primary screen, yeast lifespan-shortening project, S. cerevisiae; inhibition, % at 10 µM; AID 804, 2007; hit rate 0.51% among 140,000; OD615, 48 h;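 active = inhibition above a set limit, 3 SD over the mean compound inhibition, cut at about 44% in these data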
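Test system: S. cerevisiae DeaD strain BB579 yeast; Medium: restrictive CSMM-D medium; Compound: one dose, 10 µM compound with 0.25% DMSO; Incubation: 4 h cell preincubation, 48 h compound exposure, 30 °C humidified; Signal: OD at 615 nm; Benchmarks: amphotericin B at 10 µg/mL as positive control.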
Tb hexokinase – Trypanosoma brucei hexokinase 1 inhibitors, primary screen, biochemical, G6PDH-coupled NADH absorbance, MLSCN library; hexokinase 1 [Trypanosoma brucei]; recombinant TbHK1, G6PDH-coupled NADH A340; inhibition, % at 10 µM; hit rate 0.11% among 220,000;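 active = inhibition of 50% or more in the single-dose primary screen; inactive = inhibition below 50%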
SDO1 yeast rescue – growth rescue of sdo1-depleted yeast, primary screen, S. cerevisiae, bone marrow failure model | S. cerevisiae sdo1-depleted JHY4D growth rescue, OD600 30 h; hits give high values; pdr5 snq2 efflux-pump mutant strain | z-score at 10 µM | hit rate 0.21% among 140,000 | AID 817, 2007;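 active = z-score above 3 at both the 24 hr and the 30 hr optical density reads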;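 also: z-score against mean and SD of all compound wells on the same plate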
RBBP9 confirm – human RBBP9 inhibitors, retest, confirmation, biochemical, fluorescence polarization, FP-Rh probe, triplicate; shares compounds with RBBP9 inh; recombinant RBBP9; inhibition, % at 7.94 µM; hit rate 36% among 410; AID 1537, 2009;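 active = inhibition above the hit cutoff derived for the primary screen, cut at about 15% in these data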;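 also: 0% = RBBP9 with DMSO and 100% = wells lacking RBBP9 protein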
The depositor's hits bear a star; · = no result given.

SMILES | RBBP9 inh | Yeast lifespan up | NCF1 inh | Yeast growth inh | Tb hexokinase | SDO1 yeast rescue | RBBP9 confirm
O=C(N/N=C/c1ccc(OC(F)F)cc1OC(F)F)c1cccc(S(=O)(=O)N2CCOCC2)c1 | 0 | · | -7 | · | -8 | · | ·
COC(=O)COc1cccc2c(=O)n(CC(=O)NCCc3ccccc3)ccc12 | 18* | -1 | -3 | -8 | -7 | -0.47 | 12
Cc1cc(C)cc(N(C(=O)c2csnn2)C(C(=O)NC(C)(C)C)c2cccs2)c1 (stereo not drawn) | 15* | -22 | 1 | -14 | -1 | 0.04 | 6
O=C(NCC1CCCO1)c1cc(C(=O)c2ccc(Cl)cc2Cl)c[nH]1 (stereo not drawn) | -3 | · | 1 | · | -2 | · | ·
Cc1ccc(/C=C2\SC(=S)N(/N=C/c3cc([N+](=O)[O-])ccc3O)C2=O)o1 | 15* | · | -10 | · | 44 | · | 23*
COc1cc(-c2nc3ccccn3c2/N=C/c2cccc(OC)c2O)ccc1O | -6 | · | 6 | · | -1 | · | ·
CC1(C)CC(=O)C(C=NCCN2CCN(C(=O)c3ccc(F)cc3)CC2)=C(O)C1 | 15* | · | -6 | -52 | -3 | 1.8 | 8
CCOCCOC(=O)C(C)Oc1ccc(Oc2nc(Cl)ccc2Cl)cc1 (stereo not drawn) | -10 | · | -2 | · | -1 | · | ·
Oc1ccc(NC(=S)N=Nc2c(O)[nH]c3ccc(Br)cc23)cc1 | 53* | · | -4 | · | -3 | · | 22*
Cc1cc(=O)n2[nH]cnc2n1 | -5 | 1 | -8 | -8 | -5 | 0.58 | ·
CCOC(=O)c1c(C)c(C(=O)NCc2ccc3c(c2)OCO3)c(C)n1CC | -6 | 1 | -4 | -19 | -5 | -1.4 | ·
CC1CCCC(C)N1C(=O)COC(=O)C(Cc1ccccc1)NC(=O)c1cccs1 (stereo not drawn) | 16* | -2 | 0 | 3 | 1 | -0.01 | 0
CCN(CC)c1cccc(OC2=NS(=O)(=O)c3ccccc32)c1 | 19* | -8 | 9 | -50 | 6 | -0.81 | 16*
Cc1ccc(NCCCCO)cc1C | 17* | · | 3 | · | -6 | · | 7
O=[N+]([O-])c1ccc(Sc2cccc[n+]2[O-])c2nonc12 | 19* | · | 13 | · | -20 | · | 50*
O=C1c2cc([N+](=O)[O-])cc3cc([N+](=O)[O-])cc(c23)C(=O)N1c1ccccn1 | 15* | 32* | -7 | -16 | -2 | -0.49 | 10
CC(=O)Nc1ccc(OCC[n+]2cccc(C(N)=O)c2)cc1 | 14* | · | · | · | -1 | · | 8
O=S(=O)(c1cccc2cccnc12)N1CCOCC1 | -3 | -1 | 11 | 31 | -6 | 0.06 | ·
O=C1C=CC(=O)N1CCNc1ncc(C(F)(F)F)cc1Cl | 33* | · | 3 | · | 9 | · | 31*
CCOC(=O)c1c(C)oc2c(CC(=O)c3ccccc3)c(Cl)c(O)c(O)c12 | 16* | 3 | -9 | -56 | 35 | -0.02 | 13
CC(C)c1cc(Nc2cccc(O)c2)cc(C(C)C)c1O | 16* | · | · | · | -3 | · | -8
Cc1cccc(-c2nc(C#N)c(NCc3ccco3)o2)c1 | -8 | · | -19 | · | -15 | · | ·
Cn1ncc(Br)c1NC(=O)CSc1ccc(Cl)cc1 | 18* | · | 0 | · | -8 | · | 3
CC(C)C1/C(=N/O)CC(c2ccccc2)NC1c1ccccc1 (stereo not drawn) | 15* | · | -12 | · | -9 | · | 6
CCN(CC)Cc1c(O)c(Cl)cc2c3c(c(=O)oc12)CCCC3 | -14 | 16 | -9 | -15 | -18 | -0.23 | ·
SMILES | RBBP9 inh | Yeast lifespan up | NCF1 inh | Yeast growth inh | Tb hexokinase | SDO1 yeast rescue | RBBP9 confirm
CSc1nnc(CCCCCCCCc2nnc(SC)o2)o1 | 16* | · | -13 | · | 2 | · | 3
N#CC(=C=[N-])c1nc2ccccc2nc1-[n+]1cccc(NC(=O)c2ccc(F)cc2)c1 | 4 | · | 21 | · | -11 | · | ·
NC(=O)COc1ccc(=O)n(-c2ccccc2)n1 | -3 | -11 | -27 | -23 | -5 | 1.4 | ·
Oc1ccc(/C=N/n2c(-c3ccco3)csc2=Nc2cccnc2)c(O)c1 | -5 | 11 | -1 | -43 | -27 | -1 | ·
CC(C)n1nc(C(=O)Oc2cc(Cl)ccc2Cl)c2ccccc2c1=O | 3 | 21 | -10 | -5 | -2 | -0.49 | ·
Oc1ccc(NC(=S)N=Nc2c(O)[nH]c3ccccc23)cc1 | 16* | · | -13 | · | -11 | · | 19*
CCN(CC)S(=O)(=O)c1ccc(-c2nnc(SCC(=O)Nc3ccc(OC)cc3)o2)cc1 | 0 | · | 10 | 10 | 11 | -1.9 | ·
CN(CC(=O)Nc1ccc(F)cc1)C(=O)COc1ccc([N+](=O)[O-])cc1Cl | -5 | · | -3 | · | -3 | · | ·
CC(C)C(=O)N(c1cc2sc(=O)oc2c2ccccc12)S(=O)(=O)c1cccs1 | 32* | 4 | -8 | -72 | -14 | -2.4 | 11
CCOC(=O)c1c(C)[nH]c(N=Nc2ccccc2)c1C | 15* | -19 | -15 | -63 | -7 | -0.9 | 6
COC(=O)CNC(=O)c1ccc(NS(=O)(=O)c2cc([N+](=O)[O-])ccc2Cl)cc1 | -5 | · | -12 | · | 0 | · | ·
Cc1cc(C2=NNC(=NC3CC3)SC2)c(C)n1-c1ccccc1 | 58* | -5 | -9 | -23 | -15 | -1.5 | 22*
COc1ccc(OC)c(-c2cc(C(=O)N3CCN(c4ncccn4)CC3)c3ccccc3n2)c1 | -7 | -18 | 1 | -52 | -16 | -0.23 | ·
O=C(c1cc2c(s1)CCCC2)n1cccn1 | 42* | -13 | -18 | -27 | -3 | -1.2 | 11
Cc1cc(C)nc(SCC(=O)c2cc3ccccc3oc2=O)n1 | -1 | 26 | -2 | -8 | -11 | 1.4 | ·
O=C1c2ccccc2-c2onc3ccc(N4CCCC4)c1c23 | 46* | · | -229 | · | -7 | · | 16*
CCOc1ccc(CCN2C(=O)C(=O)N([C@H](CCCN(C)Cc3ccccc3)CNCc3ccccc3)C[C@@H]2C(C)C)cc1 | · | · | -9 | · | 9 | · | ·
O=C(CSc1cccc[n+]1[O-])c1cc(Cl)ccc1Cl | -5 | · | 2 | · | -2 | · | ·
O=C(CSc1nnc(-c2ccc(C(F)(F)F)cn2)o1)Nc1ccccc1Cl | 0 | · | -3 | · | -19 | · | ·
CCc1cc(/C(Cc2csc(C)n2)=N/O)c(O)cc1O | 31* | 5 | -11 | -48 | -4 | 0.34 | 22*
c1csc(C2Nc3cccc4cccc(c34)N2)c1 | 30* | -2 | 3 | -46 | -21 | 0.32 | 45*

Bioassay records as filed in PubChem BioAssay.
